Source: ChEMBL document CHEMBL1123406, “Synthesis and evaluation of 2,3-dihydrobenzofuran analogues of the hallucinogen 1-(2,5-dimethoxy-4-methylphenyl)-2-aminopropane: drug discrimination studies in rats” (1986)
The source made the active and inactive calls. No cut-off for these calls is given here.

Experiments:
[1] = system: Rattus norvegicus; assay: Percentage responding on LSD lever at dose 1.0 mg/kg; assay type: functional
Outline: (§1)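 Male Sprague–Dawley rats (200-240 g, housed singly) trained in a two-lever operant task to discriminate ip saline from LSD tartrate 0.08 mg/kg. Reinforcement was 45 mg food pellets on an FR50 schedule, with 15-min daily training sessions. Test drugs were given 30 min before testing. A test ended at 50 responses on either lever or at 5 min; rats not completing 50 presses were scored disrupted and excluded.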

[2] = system: Rattus norvegicus; assay: Percentage responding on LSD lever at dose 3.0 mg/kg; assay type: functional; outline: as §1
[3] = system: Rattus norvegicus; assay: Number of rats responding on LSD lever/number of rats treated at dose 4.0 mg/kg; 8/8; assay type: functional, organism-based; design: dose 4 mg/kg; outline: as §1
[4] = system: Rattus norvegicus; assay: Number of rats responding on LSD lever/number of rats treated at dose 1.0 mg/kg; 4/8; assay type: functional, organism-based; design: dose 1 mg/kg; outline: as §1
[5] = system: Rattus norvegicus; assay: Percentage responding on LSD lever at dose 2.0 mg/kg; assay type: functional; outline: as §1
[6] = system: Rattus norvegicus; assay: Number of rats responding on LSD lever/number of rats treated at dose 0.5 mg/kg; 1/8; assay type: functional, organism-based; design: dose 0.5 mg/kg; outline: as §1
[7] = system: Rattus norvegicus; assay: Percentage responding on LSD lever at dose 0.5 mg/kg; assay type: functional; outline: as §1
[8] = system: Rattus norvegicus; assay: Number of rats responding on LSD lever/number of rats treated at dose 2.0 mg/kg; 6/8; assay type: functional, organism-based; design: dose 2 mg/kg; outline: as §1
[9] = species on record: Rattus norvegicus; assay: Compound was evaluated for the drug discrimination assay and the ED50 (potency) was determined; assay type: functional; outline: as §1
[10] = system: Rattus norvegicus; assay: Percentage responding on LSD lever at dose 4.0 mg/kg; assay type: functional; outline: as §1
[11] = system: Rattus norvegicus; assay: Number of rats responding on LSD lever/number of rats treated at dose 3.0 mg/kg; 8/10; assay type: functional, organism-based; design: dose 3 mg/kg; outline: as §1
[12] = system: Rattus norvegicus; assay: Percentage responding on LSD lever at dose 16.0 mg/kg; assay type: functional; outline: as §1
[13] = system: Rattus norvegicus; assay: Percentage responding on LSD lever at dose 8.0 mg/kg; assay type: functional; outline: as §1
[14] = system: Rattus norvegicus; assay: Number of rats responding on LSD lever/number of rats treated at dose 10.0 mg/kg; 10/12; assay type: functional, organism-based; design: dose 10 mg/kg; outline: as §1
[15] = system: Rattus norvegicus; assay: Percentage responding on LSD lever at dose 10.0 mg/kg; assay type: functional; outline: as §1
[16] = system: Rattus norvegicus; assay: Percentage responding on LSD lever at dose 0.25 mg/kg; assay type: functional; outline: as §1
[17] = system: Rattus norvegicus; assay: Number of rats responding on LSD lever/number of rats treated at dose 8.0 mg/kg; 6/8; assay type: functional, organism-based; design: dose 8 mg/kg; outline: as §1
[18] = system: Rattus norvegicus; assay: Number of rats responding on LSD lever/number of rats treated at dose 0.25 mg/kg; 1/8; assay type: functional, organism-based; design: dose 0.25 mg/kg; outline: as §1
[19] = system: Rattus norvegicus; assay: Number of rats responding on LSD lever/number of rats treated at dose 4.0 mg/kg; 5/8; assay type: functional, organism-based; design: dose 4 mg/kg; outline: as §1
[20] = system: Rattus norvegicus; assay: Number of rats responding on LSD lever/number of rats treated at dose 1.0 mg/kg; 1/8; assay type: functional, organism-based; design: dose 1 mg/kg; outline: as §1

Structure (SMILES): COc1cc2c(cc1CC(C)N)OCO2 (stereo not drawn)
- Responding [1]: 50%
- Responding [2]: 80%
- Activity [3]: Active
- Activity [4]: Weak activity
- Responding [5]: 75%
- Activity [6]: inactive
- Responding [7]: 13%
- Activity [8]: Weak activity
- ED50 [9]: 1.71 mg/kg
- Responding [10]: 100%
- Activity [11]: Active

Structure (SMILES): COc1cc2c(cc1CC(C)N)OC(C)C2 (stereo not drawn)
- Responding [12]: 88%
- Responding [13]: 63%
- Responding [5]: 0%
- Responding [7]: 0%
- ED50 [9]: 5.5 mg/kg
- Responding [10]: 38%

Structure (SMILES): COc1cc2c(cc1CC(C)N)OCC2 (stereo not drawn)
- Responding [1]: 13%
- Responding [13]: 75%
- Activity [14]: Active
- Responding [15]: 83%
- Responding [16]: 13%
- ED50 [9]: 2.12 mg/kg
- Responding [10]: 63%
- Activity [17]: Weak activity
- Activity [18]: inactive
- Activity [19]: Weak activity
- Activity [20]: inactive
